Measured values: ChEMBL document CHEMBL1821586, “Identification and biological activities of new taccalonolide microtubule stabilizers” (J Med Chem, 2011)
Calls of active or inactive are those of the source. The calls are words filed in the database; no cut-off is given here.

Legend:
HeLa [1] = assay: Induction of interphase microtubule bundling in human HeLa cells at 0.32 uM after 18 hrs by indirect immunofluorescence; assay type: cell-based
HeLa [2] = assay: Antiproliferative activity against human HeLa cells after 48 hrs by SRB assay; assay type: functional, cell-based
Outline: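 HeLa cells grown in BME with 10% FBS and 50 µg/ml gentamicin, drug-treated 48 h, proliferation read by SRB assay.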

HeLa [3] = assay: Inhibition of beta tubulin in human HeLa cells assessed asultiple abnormal mitotic spindle formation at 0.32 uM after 18 hrs by immunofluorescence analysis; assay type: cell-based
HeLa [4] = assay: Cell cycle arrest in human HeLa cells assessed as accumulation of cells at G2/M phase at 0.32 uM after 18 hrs by flow cytometric analysis; assay type: functional, cell-based
Outline: (§1)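 DNA stained with propidium iodide (Krishan's reagent); DNA content measured by flow cytometry and plotted as PI intensity vs events.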

HeLa [5] = assay: Induction of interphase microtubule bundling in human HeLa cells at 3.5 uM after 18 hrs by indirect immunofluorescence analysis; assay type: cell-based
HeLa [6] = assay: Cell cycle arrest in human HeLa cells assessed as accumulation of cells at G2/M phase at 3.5 uM after 18 hrs by flow cytometric analysis; assay type: functional, cell-based; outline: as §1
HeLa [7] = assay: Inhibition of beta tubulin in human HeLa cells assessed asultiple abnormal mitotic spindle formation at 3.5 uM after 18 hrs by immunofluorescence analysis; assay type: cell-based
HeLa [8] = assay: Induction of interphase microtubule bundling in human HeLa cells at 0.5 uM after 18 hrs by indirect immunofluorescence analysis; assay type: cell-based
HeLa [9] = assay: Cell cycle arrest in human HeLa cells assessed as accumulation of cells at G2/M phase at 12 nM after 18 hrs by flow cytometric analysis; assay type: functional, cell-based; outline: as §1
[10] = Antitumor activity against mouse 16/C cells allografted in mouse B6C3F1 assessed as decrease in tumor mass at 73.5 mg/kg, iv; assay type: functional
Outline: (§2)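 Female B6C3F1 mice (mean 19.3 ± 1.0 g) carried bilateral s.c. Mammary 16/C tumor fragments implanted day 0, 5 mice/group. […] All were given IV in 0.2 ml. Tumor mass = L×W²/2, measured 2–3 times weekly. %T/C = treated/control median mass, zeros included, taken when control tumors reach ~700–1200 mg.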

[11] = Antitumor activity against mouse 16/C cells allografted in mouse B6C3F1 assessed as delay in tumor growth at 73.5 mg/kg, iv relative to control; assay type: functional
Outline: (§3)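 Mammary 16/C fragments implanted s.c. bilaterally in female B6C3F1 mice on day 0, 5 mice/group, IV dosing in 0.2 ml. Tumors measured 2–3 times weekly. T-C = median days for treated vs control tumors to reach 1000 mg. Gross log cell kill = (T-C)/3.32×Td, with Td the doubling time from a log-linear fit of control tumor growth.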

[12] = Antitumor activity against mouse 16/C cells allografted in mouse B6C3F1 assessed as gross log cell killing at 73.5 mg/kg, iv relative to control; assay type: functional
Mus musculus [13] = assay: Toxicity in B6C3F1 mouse allografted with mouse 16/C cells assessed as mean body weight loss at 73.5 mg/kg, iv (reference value: -2.2%); assay type: organism-based; parameters: dose 73.5 mg/kg, route intravenous; conditions: in vivo
HeLa [14] = assay: Inhibition of beta tubulin in human HeLa cells assessed asultiple abnormal mitotic spindle formation at 12 nM after 18 hrs by immunofluorescence analysis; assay type: cell-based
HeLa [15] = assay: Induction of interphase microtubule bundling in human HeLa cells at 0.8 uM after 18 hrs by indirect immunofluorescence analysis; assay type: cell-based
HeLa [16] = assay: Cell cycle arrest in human HeLa cells assessed as accumulation of cells at G2/M phase at 0.8 uM after 18 hrs by flow cytometric analysis; assay type: functional, cell-based
HeLa [17] = assay: Inhibition of beta tubulin in human HeLa cells assessed asultiple abnormal mitotic spindle formation at 0.8 uM after 18 hrs by immunofluorescence analysis; assay type: cell-based
HeLa [18] = assay: Induction of interphase microtubule bundling in human HeLa cells at 13.5 uM after 18 hrs by indirect immunofluorescence; assay type: cell-based
HeLa [19] = assay: Cell cycle arrest in human HeLa cells assessed as accumulation of cells at G2/M phase at 13.5 uM after 18 hrs by flow cytometric analysis; assay type: functional, cell-based; outline: as §1
HeLa [20] = assay: Inhibition of beta tubulin in human HeLa cells assessed asultiple abnormal mitotic spindle formation at 13.5 uM after 18 hrs by immunofluorescence analysis; assay type: cell-based
HeLa [21] = assay: Induction of interphase microtubule bundling in human HeLa cells at 0.6 uM after 18 hrs by indirect immunofluorescence; assay type: cell-based
HeLa [22] = assay: Cell cycle arrest in human HeLa cells assessed as accumulation of cells at G2/M phase at 0.6 uM after 18 hrs by flow cytometric analysis; assay type: functional, cell-based; outline: as §1
HeLa [23] = assay: Inhibition of beta tubulin in human HeLa cells assessed asultiple abnormal mitotic spindle formation at 0.6 uM after 18 hrs by immunofluorescence analysis; assay type: cell-based
HeLa [24] = assay: Induction of interphase microtubule bundling in human HeLa cells at 2.5 uM after 18 hrs by indirect immunofluorescence analysis; assay type: cell-based
HeLa [25] = assay: Cell cycle arrest in human HeLa cells assessed as accumulation of cells at G2/M phase at 2.5 uM after 18 hrs by flow cytometric analysis; assay type: functional, cell-based; outline: as §1
[26] = Antitumor activity against mouse 16/C cells allografted in mouse B6C3F1 assessed as decrease in tumor mass at 90 mg/kg, iv administered on days 1,4,6, 8, 9, 10 and 11 relative to control; assay type: functional; outline: as §2
[27] = Antitumor activity against mouse 16/C cells allografted in mouse B6C3F1 assessed as decrease in tumor mass at 54 mg/kg, iv administered on days 1,4,6, 8, 9, 10 and 11 relative to control; assay type: functional; outline: as §2
[28] = Antitumor activity against mouse 16/C cells allografted in mouse B6C3F1 assessed as delay in tumor growth at 90 mg/kg, iv administered on days 1,4,6, 8, 9, 10 and 11 relative to control; assay type: functional; outline: as §3
[29] = Antitumor activity against mouse 16/C cells allografted in mouse B6C3F1 assessed as delay in tumor growth at 54 mg/kg, iv administered on days 1,4,6, 8, 9, 10 and 11 relative to control; assay type: functional; outline: as §3
[30] = Antitumor activity against mouse 16/C cells allografted in mouse B6C3F1 assessed as gross log cell killing at 90 mg/kg, iv administered on days 1,4,6, 8, 9, 10 and 11 relative to control; assay type: functional
Outline: (§4)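 Mammary 16/C tumor fragments implanted bilaterally s.c. in female B6C3F1 mice on day 0, 5 mice/group. Taccalonolides in 50% DMSO:50% Cremophor stock, diluted with sterile water, given i.v. in 0.2 ml on days 1, 4, 6, plus one dose 2–3 days later (A, N) or further doses days 8, 9, 11 (E). Tumor mass = length × width²/2, measured 2–3 times weekly. Gross log cell kill = (T-C)/3.32 × Td, with T-C the days to 1000 mg.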

[31] = Antitumor activity against mouse 16/C cells allografted in mouse B6C3F1 assessed as gross log cell killing at 54 mg/kg, iv administered on days 1,4,6, 8, 9, 10 and 11 relative to control; assay type: functional; outline: as §4
Mus musculus [32] = assay: Toxicity in B6C3F1 mouse allografted with mouse 16/C cells assessed as mean body weight loss at 90 mg/kg, iv administered on days 1,4,6, 8, 9, 10 and 11 (reference value: -2.2%); assay type: organism-based; parameters: dose 90 mg/kg, route intravenous; conditions: in vivo
Mus musculus [33] = assay: Toxicity in B6C3F1 mouse allografted with mouse 16/C cells assessed as mean body weight loss at 54 mg/kg, iv administered on days 1,4,6, 8, 9, 10 and 11 (reference value: -2.2%); assay type: organism-based; parameters: dose 54 mg/kg, route intravenous; conditions: in vivo
[34] = Toxicity in B6C3F1 mouse allografted with mouse 16/C cells assessed as lethality at 90 mg/kg, iv administered on days 1,4,6, 8, 9, 10 and 11 measured after 12 days relative to control; assay type: organism-based; parameters: dose 90 mg/kg, route intravenous; conditions: in vivo, read-out: Activity
Outline: (§5)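 Female B6C3F1 mice, 5 per group, bore bilateral s.c. Mammary 16/C fragments. Taccalonolides in DMSO:Cremophor diluted with water were given i.v. on days 1, 4, 6 plus a later dose (A, N) or days 8, 9, 11 (E). Mice were weighed and observed daily, and lethality was recorded per group.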

[35] = Toxicity in B6C3F1 mouse allografted with mouse 16/C cells assessed as lethality at 54 mg/kg, iv administered on days 1,4,6, 8, 9, 10 and 11 measured after 12 days relative to control; assay type: organism-based; parameters: dose 54 mg/kg, route intravenous; conditions: in vivo, read-out: Activity; outline: as §5
HeLa [36] = assay: Inhibition of beta tubulin in human HeLa cells assessed asultiple abnormal mitotic spindle formation at 2.5 uM after 18 hrs by immunofluorescence analysis; assay type: cell-based
HeLa [37] = assay: Induction of interphase microtubule bundling in human HeLa cells at 57 uM after 18 hrs by indirect immunofluorescence; assay type: cell-based
HeLa [38] = assay: Cell cycle arrest in human HeLa cells assessed as accumulation of cells at G2/M phase at 111 uM after 18 hrs by flow cytometric analysis; assay type: functional, cell-based; outline: as §1
HeLa [39] = assay: Inhibition of beta tubulin in human HeLa cells assessed asultiple abnormal mitotic spindle formation at 57 uM after 18 hrs by immunofluorescence analysis; assay type: cell-based

CC(=O)O[C@@H]1[C@H]2[C@H]3[C@H]([C@H](OC(C)=O)[C@H](OC(C)=O)[C@]2(C)[C@@H]2[C@@H]1[C@]1(C)C(=C[C@H]2C)OC(=O)[C@@]1(C)O)[C@@]1(C)[C@@H](OC(C)=O)[C@H]2O[C@H]2C[C@]1(O)C(=O)[C@@H]3OC(C)=O [TACCALONOLIDE AA]
Activity (HeLa [1]): Active | IC50 (HeLa [2]): 0.0323 µM | inhibition (HeLa [3]): Active | Activity (HeLa [4]): Active

CC(=O)O[C@@H]1[C@H]2[C@@H]3[C@@H](OC(C)=O)C(=O)[C@@]4(O)C[C@@H]5O[C@@H]5[C@H](OC(=O)CC(C)C)[C@]4(C)[C@H]3C[C@H](OC(C)=O)[C@]2(C)[C@@H]2[C@@H]1[C@]1(C)C(=C[C@H]2C)OC(=O)[C@@]1(C)O [TACCALONOLIDE T]
Activity (HeLa [5]): Active | Activity (HeLa [6]): Active | IC50 (HeLa [2]): 0.335 µM | inhibition (HeLa [7]): Active

CC(=O)O[C@H]1C(=O)[C@@]2(C)[C@H]([C@H](OC(=O)c3ccccc3)[C@]3(O)C[C@H](OC(=O)[C@H](O)[C@@H](NC(=O)c4ccccc4)c4ccccc4)C(C)=C1C3(C)C)[C@]1(OC(C)=O)CO[C@@H]1C[C@@H]2O [PACLITAXEL]
Activity (HeLa [8]): Active | Activity (HeLa [9]): Active | T/C [10]: 0% | Time [11]: 19 days | LCK [12]: 4.8 | Activity (Mus musculus [13]): -6.3% | inhibition (HeLa [14]): Active

CC(=O)O[C@H]1[C@H]2[C@H]([C@@H]3[C@@H](O)[C@@H]4[C@H]([C@H](C)C=C5OC(=O)[C@@](C)(O)[C@@]54C)[C@@]3(C)[C@H]1OC(C)=O)[C@@H](O)C(=O)[C@H]1C[C@@H]3O[C@@H]3[C@H](OC(C)=O)[C@]21C [TACCALONOLIDE B]
Activity (HeLa [15]): Active | Activity (HeLa [16]): Active | IC50 (HeLa [2]): 0.19 µM | inhibition (HeLa [17]): Active

CC(=O)O[C@H]1[C@H]2[C@H]([C@@H]3[C@@H](O)[C@@H]4[C@H]([C@H](C)C=C5OC(=O)[C@@](C)(O)[C@@]54C)[C@@]3(C)[C@H]1OC(C)=O)[C@@H](O)C(=O)[C@@]1(O)C[C@@H]3O[C@@H]3[C@H](OC(C)=O)[C@]21C [TACCALONOLIDE AB]
Activity (HeLa [18]): Active | Activity (HeLa [19]): Active | IC50 (HeLa [2]): 2.77 µM | inhibition (HeLa [20]): Active

CC(=O)O[C@@H]1[C@H]2[C@H]3[C@H]([C@H](OC(C)=O)[C@H](OC(C)=O)[C@]2(C)[C@@H]2[C@@H]1[C@]1(C)C(=C[C@H]2C)OC(=O)[C@@]1(C)O)[C@@]1(C)[C@@H](OC(C)=O)[C@H]2O[C@H]2C[C@]1(O)C(=O)[C@@H]3O [TACCALONOLIDE Z]
Activity (HeLa [21]): Active | Activity (HeLa [22]): Active | IC50 (HeLa [2]): 0.12 µM | inhibition (HeLa [23]): Active

CC(=O)O[C@@H]1[C@H]2[C@@H]3[C@@H](O)C(=O)[C@H]4C[C@@H]5O[C@@H]5[C@H](OC(C)=O)[C@]4(C)[C@H]3C[C@H](OC(C)=O)[C@]2(C)[C@@H]2[C@@H]1[C@]1(C)C(=C[C@H]2C)OC(=O)[C@@]1(C)O [TACCALONOLIDE E]
Activity (HeLa [24]): Active | Activity (HeLa [25]): Active | IC50 (HeLa [2]): 0.644 µM | T/C [26]: 17% | T/C [27]: 81% | Time [28]: 5 days | Time [29]: 1 days | LCK [30]: 1.25 | LCK [31]: 0.25 | Activity (Mus musculus [32]): -4.1% | Activity (Mus musculus [33]): -2% | mortality at 288 h [34]: 0% | mortality at 288 h [35]: 0% | inhibition (HeLa [36]): Active

CC(=O)O[C@@H]1[C@H]2[C@@H]3[C@@H](OC(C)=O)C(=O)[C@@]4(O)C[C@@H]5O[C@@H]5[C@H](OC(C)=O)[C@]4(C)[C@H]3C[C@H](OC(C)=O)[C@]2(C)[C@@H]2[C@@H]1[C@]1(C)C(=C[C@H]2C)OC(=O)[C@@]1(C)O [TACCALONOLIDE R]
Activity (HeLa [37]): Active | Activity (HeLa [38]): Active | IC50 (HeLa [2]): 13.1 µM | inhibition (HeLa [39]): Active
